In ChEMBL document CHEMBL3612047, “Synthesis, antiproliferative activity and possible mechanism of action of novel 2-acetamidobenzamides bearing the 2-phenoxy functionality” (Bioorg Med Chem, 2015):
Activity calls are given as the source filed them. No cut-off for these calls is given here.

Columns and labels:
K562 [1] = experiment: Induction of cell cycle arrest in human K562 cells assessed as accumulation at G0/G1 phase at 10 uM incubated for 48 hrs by propidium iodide staining based flow cytometry (reference value: 56.6%); format: functional
K562 [2] = experiment: Induction of apoptosis in human K562 cells assessed as necrotic cells level at 10 uM incubated for 24 hrs by Annexin-V and propidium iodide staining staining based flow cytometry (reference value: 0.3%); format: functional
K562 [3] = experiment: Reduction in cell size of human K562 cells at 10 and 25 uM incubated for 48 hrs by light microscopy; format: functional, cell-based
How it was run: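 K562 cells (8 × 10³/well) plated on poly-D-lysine-coated wells and treated at 10 or 25 μM for 48 h. Examined by light microscopy at 200× for shape, detachment, cell number and cell size.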

K562 [4] = experiment: Induction of apoptosis in human K562 cells assessed as late apoptotic cells level at 10 uM incubated for 24 hrs by Annexin-V and propidium iodide staining staining based flow cytometry (reference value: 0.2%); format: functional
K562 [5] = experiment: Induction of cell cycle arrest in human K562 cells assessed as accumulation at sub G0/G1 phase at 10 uM incubated for 24 hrs by propidium iodide staining based flow cytometry (reference value: 0.8%); format: functional
[6] = Growth inhibition of human BT549 cells by NCI standard protocol based method; format: functional; settings: BT-549
How it was run: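 NCI full 60-cell-line panel, 5-dose assay to the NCI standard protocol. GI₅₀ is the molar concentration inhibiting 50% net cell growth. Mean graph midpoint is averaged over all lines; where the effect is not reached, the highest tested concentration is used.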

SMILES	Activity (K562 [1])	Activity (K562 [2])	Activity (K562 [3])	Activity (K562 [4])	Activity (K562 [5])	GI50 [6]
NC(=O)c1cc(I)ccc1NC(=O)COc1ccccc1	45.2%	0.9%	Active	12.5%	14.5%	
COc1cc(NC(=O)COc2ccccc2)c(C(N)=O)cc1OC	39.4%	2.3%	Active	11.6%	13.2%	770 nM
